Measured values as given in ChEMBL document CHEMBL1212813, “alpha-Amino-3-hydroxy-5-methyl-4-isoxazolepropionic acid (AMPA) antagonists: from bench to bedside” (J Med Chem, 2010).

Columns and labels:
Mus musculus [1] = test: Anticonvulsant activity in po dosed mouse assessed as inhibition of MES-induced tonic seizures; assay type: functional
Method in brief: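 Mice were dosed orally 2 h before maximal electroshock. The read-out was protection from tonic convulsions, and an ED50 was derived.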

[2] = Displacement of [3H]AMPA from AMPA receptor in rat cortical membrane; assay type: cell membranes
[3] = Displacement of [3H]kainate from kainate receptor in rat cortical membrane; assay type: cell membranes
Glutamate NMDA receptor [4] = test: Inhibition of NMDA receptor glutamate site from rat cortical membrane
Glutamate NMDA receptor [5] = test: Inhibition of NMDA receptor glycine site from rat cortical membrane
Rattus norvegicus [6] = test: Neuroprotective effect against middle cerebral artery occlusion-induced focal cerebral ischemia in iv dosed spontaneously hypertensive rat brain after 1 to 5 hrs of occlusion; assay type: functional
Rattus norvegicus [7] = test: Anticonvulsant activity in ip dosed rat assessed as inhibition of MES-induced tonic seizures; assay type: functional
[8] = Antagonist activity at AMPA receptor in rat cortical membrane assessed as inhibition of AMPA-induced membrane current; assay type: functional, cell membranes
Mus musculus [9] = test: Anticonvulsant activity in ip dosed DBA2 mouse assessed as inhibition of sound-induced clonic seizures; assay type: functional
Rattus norvegicus [10] = species on record: Rattus norvegicus; test: Selectivity ratio IC50 for rat AMPA receptor to IC50 rat kainate receptor
Rattus norvegicus [11] = test: Neuroprotective effect against middle cerebral artery occlusion-induced focal cerebral ischemia in iv dosed spontaneously hypertensive rat; assay type: functional
[12] = Antagonist activity at AMPA receptor in rat cortical membrane assessed as inhibition of AMPA-induced calcium accumulation; assay type: functional, cell membranes
Mus musculus [13] = test: Anticonvulsant activity in po dosed mouse assessed as inhibition of PTZ-induced seizures; assay type: functional
Homo sapiens [14] = species on record: Homo sapiens; test: Antiepileptic activity in human patient assessed as reduction in refractory partial seizures; assay type: functional; parameters: scale not given: the % may be the effect or the level left
Meriones unguiculatus [15] = species on record: Meriones unguiculatus; test: Neuroprotective activity against middle cerebral artery occlusion-induced focal cerebral ischemia in Mongolian gerbils assessed survival of hippocampal CA1 neurons; assay type: functional
Meriones unguiculatus [16] = test: Neuroprotective activity against middle cerebral artery occlusion-induced focal cerebral ischemia in Mongolian gerbils assessed as reduction in infarct volume at 6 mg/kg, iv bid; assay type: functional; parameters: scale not given: the % may be the effect or the level left
Homo sapiens [17] = species on record: Homo sapiens; test: Toxicity in human assessed as ataxia; assay type: organism-based; conditions: in vivo
Homo sapiens [18] = species on record: Homo sapiens; test: Toxicity in human assessed as dizziness; assay type: organism-based; conditions: in vivo
[19] = molecular target: Glutamate receptor ionotropic, kainate 1 (Homo sapiens) (UniProt P39086); test: Binding affinity to GluR5
Sequence of Glutamate receptor ionotropic, kainate 1 (Homo sapiens) (P39086 whole entry): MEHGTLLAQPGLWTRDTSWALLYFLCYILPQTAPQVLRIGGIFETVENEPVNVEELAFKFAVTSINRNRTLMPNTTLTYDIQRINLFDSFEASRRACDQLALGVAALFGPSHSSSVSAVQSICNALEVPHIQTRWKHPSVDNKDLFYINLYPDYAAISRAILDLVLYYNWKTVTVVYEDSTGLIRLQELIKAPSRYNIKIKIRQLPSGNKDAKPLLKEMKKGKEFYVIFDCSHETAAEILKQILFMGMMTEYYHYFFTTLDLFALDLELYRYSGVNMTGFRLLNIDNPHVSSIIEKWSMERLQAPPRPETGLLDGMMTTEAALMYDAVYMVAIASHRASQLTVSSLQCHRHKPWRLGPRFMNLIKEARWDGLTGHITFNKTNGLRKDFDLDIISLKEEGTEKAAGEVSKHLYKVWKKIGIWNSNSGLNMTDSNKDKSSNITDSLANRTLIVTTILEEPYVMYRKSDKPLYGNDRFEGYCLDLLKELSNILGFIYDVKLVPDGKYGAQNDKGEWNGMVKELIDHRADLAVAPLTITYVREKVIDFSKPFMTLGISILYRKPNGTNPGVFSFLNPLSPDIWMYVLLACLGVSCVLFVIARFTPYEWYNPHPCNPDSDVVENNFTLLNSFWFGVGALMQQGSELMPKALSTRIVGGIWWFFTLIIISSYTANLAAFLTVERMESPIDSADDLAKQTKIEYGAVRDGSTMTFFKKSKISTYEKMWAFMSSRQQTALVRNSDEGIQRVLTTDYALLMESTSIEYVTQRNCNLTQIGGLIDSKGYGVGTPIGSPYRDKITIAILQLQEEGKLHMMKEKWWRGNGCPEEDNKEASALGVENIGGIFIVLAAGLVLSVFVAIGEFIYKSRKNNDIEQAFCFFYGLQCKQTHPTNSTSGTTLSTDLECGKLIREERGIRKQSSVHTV

[20] = molecular target: T1, Glutamate receptor ionotropic, kainate 2 (Homo sapiens, UniProt Q13002); test: Binding affinity to GluR6
T1 sequence (Q13002 whole entry): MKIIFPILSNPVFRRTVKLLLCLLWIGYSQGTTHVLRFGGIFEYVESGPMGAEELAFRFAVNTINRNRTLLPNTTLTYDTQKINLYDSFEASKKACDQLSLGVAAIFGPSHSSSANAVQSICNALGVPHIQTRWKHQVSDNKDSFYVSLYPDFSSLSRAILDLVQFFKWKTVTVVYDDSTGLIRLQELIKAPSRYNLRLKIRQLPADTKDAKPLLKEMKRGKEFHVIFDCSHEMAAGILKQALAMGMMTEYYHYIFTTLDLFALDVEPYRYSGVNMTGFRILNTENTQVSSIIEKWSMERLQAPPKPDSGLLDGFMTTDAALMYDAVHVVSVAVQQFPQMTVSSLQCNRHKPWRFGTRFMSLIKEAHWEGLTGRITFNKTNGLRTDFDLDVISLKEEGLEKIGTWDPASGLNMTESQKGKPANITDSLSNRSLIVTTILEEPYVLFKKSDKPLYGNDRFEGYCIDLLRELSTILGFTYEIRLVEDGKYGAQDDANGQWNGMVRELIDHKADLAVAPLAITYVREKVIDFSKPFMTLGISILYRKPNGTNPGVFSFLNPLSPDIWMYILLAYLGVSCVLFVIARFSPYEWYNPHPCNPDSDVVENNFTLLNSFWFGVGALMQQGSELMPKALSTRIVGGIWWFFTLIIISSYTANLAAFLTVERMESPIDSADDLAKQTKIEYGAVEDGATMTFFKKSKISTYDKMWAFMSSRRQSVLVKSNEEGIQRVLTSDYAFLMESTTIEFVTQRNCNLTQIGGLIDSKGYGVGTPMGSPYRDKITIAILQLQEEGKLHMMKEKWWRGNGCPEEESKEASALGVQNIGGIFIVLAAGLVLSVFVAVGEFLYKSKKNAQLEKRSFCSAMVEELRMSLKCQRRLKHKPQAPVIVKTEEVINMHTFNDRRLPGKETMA

[21] = molecular target: Glutamate receptor ionotropic, kainate 3 (Homo sapiens, UniProt Q13003); test: Binding affinity to GluR7
Sequence of Glutamate receptor ionotropic, kainate 3 (Q13003 whole entry): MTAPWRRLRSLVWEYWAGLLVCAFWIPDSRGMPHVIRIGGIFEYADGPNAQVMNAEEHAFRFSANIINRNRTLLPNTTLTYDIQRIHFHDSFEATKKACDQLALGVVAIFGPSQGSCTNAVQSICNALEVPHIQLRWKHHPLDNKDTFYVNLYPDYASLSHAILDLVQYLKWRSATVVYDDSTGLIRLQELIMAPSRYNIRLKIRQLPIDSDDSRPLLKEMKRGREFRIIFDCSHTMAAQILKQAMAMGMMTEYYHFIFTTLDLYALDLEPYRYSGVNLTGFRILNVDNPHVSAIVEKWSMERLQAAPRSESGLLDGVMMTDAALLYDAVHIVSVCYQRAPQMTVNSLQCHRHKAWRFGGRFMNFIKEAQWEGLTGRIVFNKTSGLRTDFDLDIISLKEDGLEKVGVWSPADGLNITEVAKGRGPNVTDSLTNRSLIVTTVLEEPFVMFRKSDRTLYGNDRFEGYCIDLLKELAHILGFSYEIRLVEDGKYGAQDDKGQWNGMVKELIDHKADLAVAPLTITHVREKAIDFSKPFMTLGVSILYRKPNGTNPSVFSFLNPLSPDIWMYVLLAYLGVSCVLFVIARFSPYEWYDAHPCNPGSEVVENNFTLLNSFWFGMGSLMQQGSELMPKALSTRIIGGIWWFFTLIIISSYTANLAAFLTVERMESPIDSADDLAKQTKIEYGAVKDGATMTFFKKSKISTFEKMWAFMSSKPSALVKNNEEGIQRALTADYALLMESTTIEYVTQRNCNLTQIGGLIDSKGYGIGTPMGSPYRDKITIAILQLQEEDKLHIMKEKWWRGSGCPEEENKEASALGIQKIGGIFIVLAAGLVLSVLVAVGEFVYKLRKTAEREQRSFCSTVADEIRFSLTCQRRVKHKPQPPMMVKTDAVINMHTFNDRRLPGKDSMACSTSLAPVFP

Mus musculus [22] = test: Anticonvulsant activity in ip dosed mouse assessed as inhibition of MES-induced tonic seizures; assay type: functional
Meriones unguiculatus [23] = species on record: Meriones unguiculatus; test: Neuroprotective activity against middle cerebral artery occlusion-induced focal cerebral ischemia in Mongolian gerbils assessed as reduction in infarct volume in cortex; assay type: functional; parameters: scale not given: the % may be the effect or the level left
Meriones unguiculatus [24] = species on record: Meriones unguiculatus; test: Neuroprotective activity against middle cerebral artery occlusion-induced focal cerebral ischemia in Mongolian gerbils assessed as reduction in infarct volume in hemesphere; assay type: functional; parameters: scale not given: the % may be the effect or the level left
Felis catus [25] = species on record: Felis catus; test: Neuroprotective activity against middle cerebral artery occlusion-induced focal cerebral ischemia in cat assessed as reduction in infarct volume in hemesphere; assay type: functional; parameters: scale not given: the % may be the effect or the level left
Felis catus [26] = species on record: Felis catus; test: Neuroprotective activity against middle cerebral artery occlusion-induced focal cerebral ischemia in cat assessed as reduction in infarct volume in cortex; assay type: functional; parameters: scale not given: the % may be the effect or the level left
Homo sapiens [27] = species on record: Homo sapiens; test: Toxicity in human assessed as occurance of systemic allodynia; assay type: organism-based; conditions: in vivo
Homo sapiens [28] = species on record: Homo sapiens; test: Toxicity in human assessed as hazy vision; assay type: organism-based; conditions: in vivo
Homo sapiens [29] = species on record: Homo sapiens; test: Toxicity in human assessed as sedation; assay type: organism-based; conditions: in vivo
[30] = molecular target: T1, Glutamate receptor ionotropic, kainate 2; conditions: 10 uM
Rattus norvegicus [31] = test: Neuroprotective effect against middle cerebral artery occlusion-induced focal cerebral ischemia in spontaneously hypertensive rat at 20 mg/kg, iv after 3 hrs of occlusion; assay type: functional
Rattus norvegicus [32] = test: Neuroprotective effect against middle cerebral artery occlusion-induced focal cerebral ischemia in spontaneously hypertensive rat at 20 mg/kg, iv after 2 hrs of occlusion; assay type: functional
Rattus norvegicus [33] = test: […] effect against middle cerebral artery occlusion-induced focal cerebral ischemia in spontaneously hypertensive rat assessed as reduction in infarct volume at 20 mg/kg, iv after 2 hrs of occlusion; assay type: functional; parameters: scale not given: the % may be the effect or the level left
[34] = molecular target: T2, Solute carrier family 22 member 6 (Homo sapiens, UniProt Q4U2R8); test: Inhibition of human OAT1
T2 sequence (Q4U2R8 whole entry): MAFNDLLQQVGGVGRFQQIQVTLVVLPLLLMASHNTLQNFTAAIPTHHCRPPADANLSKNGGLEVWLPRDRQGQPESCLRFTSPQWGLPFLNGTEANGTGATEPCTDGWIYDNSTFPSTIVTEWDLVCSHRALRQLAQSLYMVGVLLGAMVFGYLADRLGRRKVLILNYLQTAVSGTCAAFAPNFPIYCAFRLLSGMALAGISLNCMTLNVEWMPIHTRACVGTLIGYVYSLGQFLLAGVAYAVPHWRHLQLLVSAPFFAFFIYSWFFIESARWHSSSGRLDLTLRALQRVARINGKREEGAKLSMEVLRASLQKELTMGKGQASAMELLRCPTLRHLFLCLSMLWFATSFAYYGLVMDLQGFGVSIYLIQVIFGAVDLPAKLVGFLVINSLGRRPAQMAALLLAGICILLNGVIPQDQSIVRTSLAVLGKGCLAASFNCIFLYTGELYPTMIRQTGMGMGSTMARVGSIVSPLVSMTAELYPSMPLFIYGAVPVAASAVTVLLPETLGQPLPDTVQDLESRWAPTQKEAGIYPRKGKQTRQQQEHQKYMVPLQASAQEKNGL

[35] = molecular target: T3, Organic anion transporter 3 (Homo sapiens, UniProt Q8TCC7); test: Inhibition of human OAT3
T3 sequence (Q8TCC7 whole entry): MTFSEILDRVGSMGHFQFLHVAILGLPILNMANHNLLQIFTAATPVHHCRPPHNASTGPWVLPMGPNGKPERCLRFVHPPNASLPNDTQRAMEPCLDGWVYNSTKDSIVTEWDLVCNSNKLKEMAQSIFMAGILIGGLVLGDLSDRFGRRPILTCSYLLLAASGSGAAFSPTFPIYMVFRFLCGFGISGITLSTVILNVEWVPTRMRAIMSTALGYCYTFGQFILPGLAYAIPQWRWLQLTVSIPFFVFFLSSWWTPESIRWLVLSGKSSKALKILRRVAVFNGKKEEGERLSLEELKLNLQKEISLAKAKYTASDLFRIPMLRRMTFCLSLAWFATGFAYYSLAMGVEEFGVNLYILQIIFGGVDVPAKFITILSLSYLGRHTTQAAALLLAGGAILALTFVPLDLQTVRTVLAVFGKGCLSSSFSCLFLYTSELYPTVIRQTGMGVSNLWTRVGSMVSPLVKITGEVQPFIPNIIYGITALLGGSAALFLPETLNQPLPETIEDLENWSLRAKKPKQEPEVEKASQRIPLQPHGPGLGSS

[36] = molecular target: T4, Solute carrier family 22 member 11 (Homo sapiens, UniProt Q9NSA0); test: Inhibition of human OAT4
T4 sequence (Q9NSA0 whole entry): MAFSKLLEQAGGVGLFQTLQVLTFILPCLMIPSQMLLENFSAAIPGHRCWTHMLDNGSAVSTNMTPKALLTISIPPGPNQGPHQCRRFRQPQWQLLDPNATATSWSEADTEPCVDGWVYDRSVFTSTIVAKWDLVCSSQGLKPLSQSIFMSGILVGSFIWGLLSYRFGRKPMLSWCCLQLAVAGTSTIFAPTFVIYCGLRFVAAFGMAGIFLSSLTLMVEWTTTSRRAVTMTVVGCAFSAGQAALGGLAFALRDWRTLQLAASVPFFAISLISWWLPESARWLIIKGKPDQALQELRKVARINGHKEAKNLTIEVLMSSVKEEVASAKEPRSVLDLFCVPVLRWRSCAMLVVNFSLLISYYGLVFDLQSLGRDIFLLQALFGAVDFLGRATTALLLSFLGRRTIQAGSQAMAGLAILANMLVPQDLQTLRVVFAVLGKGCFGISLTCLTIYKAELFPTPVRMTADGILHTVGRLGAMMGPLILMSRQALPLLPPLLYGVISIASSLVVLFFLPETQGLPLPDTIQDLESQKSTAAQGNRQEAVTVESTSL

## Nc1ccncc1 [DALFAMPRIDINE]
Mus musculus [1]
  ED50: 8.4 mg/kg

## O=c1[nH]c2cc([N+](=O)[O-])c([N+](=O)[O-])cc2[nH]c1=O [DNQX]
[2]
  IC50: 0.5 µM
[3]
  IC50: 2 µM
Glutamate NMDA receptor [4]
  IC50: 40 µM
Glutamate NMDA receptor [5]
  IC50: 9.5 µM

## O=c1[nH]c2cc(C(F)(F)F)c(N3CCOCC3)cc2n(CP(=O)(O)O)c1=O [FANAPANEL]
[2]
  IC50: 0.12 µM
[3]
  IC50: 2.5 µM
Glutamate NMDA receptor [4]
  IC50: 2.8 µM
Glutamate NMDA receptor [5]
  IC50: 5.15 µM
Rattus norvegicus [6]
  Activity: 19%
Rattus norvegicus [7]
  ED50: 13 mg/kg

## CN(C)CCOc1ccccc1-c1nc(-c2ccccc2)no1 [IRAMPANEL]
[8]
  IC50: 8.5 µM
Mus musculus [9]
  ED50: 23.4 mg/kg

## O=C(O)CCS [MERCAPTOPROPIONIC ACID]
Mus musculus [1]
  ED50: 17.1 mg/kg

## NS(=O)(=O)c1cccc2c1c([N+](=O)[O-])cc1nc(O)c(O)nc12 [NBQX]
[2]
  IC50: 0.15 µM
[3]
  IC50: 4.8 µM
Glutamate NMDA receptor [4]
  IC50: > 90 µM
Glutamate NMDA receptor [5]
  IC50: > 100 µM
Rattus norvegicus [10]
  Ratio IC50: > 30
Rattus norvegicus [11]
  Activity: 30%
Mus musculus [9]
  ED50: 27.8 mg/kg

## CN1CCC[C@H]1c1cccnc1 [NICOTINE]
Mus musculus [1]
  ED50: 22.7 mg/kg

## C1CCc2nnnn2CC1 [PENTYLENETETRAZOL]
Mus musculus [1]
  ED50: 16.8 mg/kg

## N#Cc1ccccc1-c1cc(-c2ccccn2)cn(-c2ccccc2)c1=O [PERAMPANEL]
Mus musculus [9]
  ED50: 0.47 mg/kg
Mus musculus [1]
  ED50: 1.6 mg/kg
[12]
  IC50: 0.093 µM
Mus musculus [13]
  ED50: 0.94 mg/kg
Homo sapiens [14]
  Activity: 40%

## O=C1C[C@@H]2OCC=C3CN4CC[C@]56c7ccccc7N1[C@H]5[C@H]2[C@H]3C[C@H]46 [STRYCHNINE]
Mus musculus [1]
  ED50: 17.4 mg/kg

## CC(=O)N1N=C(c2ccc(N)cc2)c2cc3c(cc2C[C@H]1C)OCO3 [TALAMPANEL]
Mus musculus [1]
  ED50: 8.6 mg/kg
Meriones unguiculatus [15]
  Activity: 25%
Meriones unguiculatus [16]
  Activity: 47%
Homo sapiens [17]
  Activity: 26%
Homo sapiens [18]
  Activity: 52%

## O=C(O)[C@@H]1C[C@H]2C[C@@H](CCc3nn[nH]n3)CC[C@H]2CN1 [TEZAMPANEL ANHYDROUS]
[2]
  IC50: 1.3 µM
  Ki: 0.68 µM
[3]
  IC50: 28.1 µM
[19]
  Kb: 0.2 µM
[20]
  Ki: > 100 µM
[21]
  Ki: > 100 µM
Mus musculus [22]
  ED50: 2.9 mg/kg
Meriones unguiculatus [23]
  Activity: 31%
Meriones unguiculatus [24]
  Activity: 25%
Felis catus [25]
  Activity: 18%
Felis catus [26]
  Activity: 19%
Homo sapiens [27]
  Activity: <= 58%
Homo sapiens [28]
  Activity: 20%
Homo sapiens [29]
  Activity: 15%
[30]
  inhibition: < 20%

## O=c1[nH]c2cc(-n3ccnc3)c([N+](=O)[O-])cc2[nH]c1=O [YM-90K]
[2]
  Ki: 0.084 µM
[3]
  Ki: 2.2 µM
Glutamate NMDA receptor [4]
  Ki: > 100 µM

## O=C(O)Cn1c(=O)c(=O)[nH]c2cc([N+](=O)[O-])c(-n3ccnc3)cc21 [ZONAMPANEL]
[2]
  Ki: 0.096 µM
[3]
  IC50: 4.6 µM
Glutamate NMDA receptor [4]
  IC50: > 100 µM
Glutamate NMDA receptor [5]
  IC50: > 100 µM
Rattus norvegicus [31]
  Activity: 35%
Rattus norvegicus [32]
  Activity: 45%
Rattus norvegicus [33]
  Activity: 55%
[34]
  IC50: 3 µM
[35]
  IC50: 6.6 µM
[36]
  IC50: 300 µM
